Published values collected from several papers.
Lines come from different studies, so protocols differ.
Target: cAMP-dependent protein kinase catalytic subunit beta (PRKACB, Homo sapiens, UniProt P22694)

Compound | test | setting | remaining binding
CCN1CCN(Cc2ccc(C(=O)Nc3ccc(C)c(Oc4ccc5c(c4)CC(=O)N5)c3)cc2C(F)(F)F)CC1 | binding, competition with immobilised ligand | 1 µM | 80%
O=C(c1ccc(Nc2ncc(Cl)c(-c3ccc(Cl)s3)n2)cc1)N1CCC(N2CCCC2)CC1 | binding, competition with immobilised ligand | 1 µM | 100%
Cc1nc(Cc2cccc(C(F)(F)F)c2)sc1-c1ccc(C(N)=O)nc1 | cell-free assay, competition with immobilised ligand | 1 µM | 92%
CC1CCCN1c1nccc(-c2cnn3ncccc23)n1 (centres unmarked) | binding, competition with immobilised ligand | 1 µM | 89%
CS(=O)(=O)N1CCCC(NC(=O)[C@H](CCC2CCCCC2)NC(=O)c2ccc(CNc3ncnc4c3nnn4-c3ccccc3)cc2)C1 (some centres unmarked) | cell-free assay, competition with immobilised ligand | 0.1 µM | 92%
CN(c1nccc(-c2cnn3ncccc23)n1)C1CC1 | binding | 1 µM | 99%
O=C(Nc1c[nH]nc1C(=O)NC1CCNCC1)c1cc(F)cc(F)c1 | binding, competition with immobilised ligand | 1 µM | 100%
O=C(c1ccc(Nc2nccc(-c3cc4ccccc4s3)n2)cc1)N1CCC(N2CCCC2)CC1 | binding, competition with immobilised ligand | 1 µM | 100%
CNC(=O)[C@@H]1CC[C@@H](n2c(-c3ccc4cnccc4c3)nc3ccc(C(=O)NCc4cccc(C(N)=O)c4)cc32)C1 | binding, competition with immobilised ligand | 1 µM | 100%
CN(C)c1nccc(-c2cnc3ncccn23)n1 | binding, competition with immobilised ligand | 1 µM | 82%
Nc1ncc2c(n1)-c1c([nH]c3ccc(C#CC4CC4)cc13)CCCC2 | binding, competition with immobilised ligand | 1 µM | 86%
C[C@@H]1CN(c2cc(-c3n[nH]c4ccc(OC5(C)CC5)cc34)ncn2)C[C@H](C)O1 | cell-free assay, competition with immobilised ligand | 0.1 µM | 91%
Cc1cnc(Nc2ccc(C(=O)N3CCC(N4CCCC4)CC3)cc2)nc1-c1cc2ccccc2s1 | binding, competition with immobilised ligand | 1 µM | 85%
CN(CCCC(F)(F)F)c1nccc(-c2cnn3ncccc23)n1 | binding, competition with immobilised ligand | 1 µM | 100%
NS(=O)(=O)c1cc(NC(=O)Cc2ccccc2)ccc1Oc1cccc(Cl)c1 | cell-free assay, competition with immobilised ligand | 1 µM | 100%
C[C@@H]1CCN(c2nccc(-c3cnn4ncccc34)n2)C1 | binding, competition with immobilised ligand | 1 µM | 72%
COc1ccc2c(O[C@@H]3C[C@H]4C(=O)N[C@]5(C(=O)O)CC5/C=C\CCCCC[C@H](NC(=O)OC5CCCC5)C(=O)N4C3)cc(-c3csc(NC(=O)C(C)C)n3)nc2c1C (some centres unmarked) | cell-free assay, competition with immobilised ligand | 1 µM | 100%
c1cnn2ncc(-c3ccnc(N4CCC45COC5)n3)c2c1 | binding, competition with immobilised ligand | 1 µM | 92%
COc1cc(-c2cn(C3CCc4c(F)cccc4N(CC(F)(F)F)C3=O)nn2)ccc1-n1cnc(C)c1 (centres unmarked) | cell-free assay, competition with immobilised ligand | 1 µM | 95%
COc1cnc(Nc2cccc(S(N)(=O)=O)c2)nc1N1CCN(c2ccccc2)C(=O)C1 | binding, competition with immobilised ligand | 1 µM | 99%
